EP2 mod = EP2 receptor modulators, cAMP readout, primary screen, cell-based, HTRF cAMP, PGE2 stimulation. 0.83% of 260,000 active. induction, % at 25 µM. AID 940, 2007. Prostaglandin E2 receptor EP2 subtype (Homo sapiens), P43116. EP2-expressing cells, cAMP HTRF FRET, PGE2 co-stimulation;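 active = compounds whose cAMP rise, as percent of the full-agonist control response, exceeds 60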;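 note: rat C6 glioma line stably carrying human EP2 under a CMV promoter; the protocol text gives 20 µM as final concentration; 100% = response of wells given 1 µM PGE2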
thrombin 1536 = human alpha-thrombin inhibitors, primary screen, counter-screen for coagulation protease inhibitor project, biochemical, 1536-well, fluorogenic AMC substrate. inhibition, % at 5 µM. AID 1046, 2008. Boc-VPR-AMC fluorogenic substrate cleavage. 0.26% of 220,000 active;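 active = inhibition at or above 40%; inactive = inhibition below 40%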;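 note: 0% = enzyme with no compound and 100% = wells without enzyme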
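Material: human alpha-thrombin protein. Incubation: reaction at ambient temperature. Technique: fluorescence of released AMC, ex 355 nm, em 460 nm. Control set: no-compound enzyme wells and no-enzyme blanks. Also added: Boc-VPR-AMC substrate, 15 µM final. Buffer or medium: pH 7.5 Tris (50 mM) with NaCl 150 mM, Tween 20 0.05%.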
PGE2 EP2 inh = human EP2 receptor antagonists, primary screen, TR-FRET cAMP, C6 glioma cells | AID 1422, 2008 | Prostaglandin E2 receptor EP2 subtype (Homo sapiens), P43116 | C6 glioma cells expressing human EP2; cells stimulated with saturating PGE2 | inhibition, % at 25 µM | 0.52% of 260,000 active;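 active = percent inhibition above 40 after rounding to a whole number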;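 note: rat C6 glioma host cells with rolipram phosphodiesterase inhibitor present; the protocol text gives 20 µM as final concentration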
KLK5 inh = human KLK5 protease inhibitors, primary screen, biochemical, 1536-well. Kallikrein-5 (Homo sapiens), Q9Y337. recombinant hK5, fluorogenic AMC substrate cleavage. inhibition, % at 5 µM. 0.59% of 210,000 active;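 active = inhibition of 40% or more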;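 note: 0% = enzyme controls without compound and 100% = no-enzyme blanks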
FXIa inh 1536 = human FXIa protease inhibitors, primary screen, biochemical, 1536-well; Coagulation factor XI (Homo sapiens), P03951; purified FXIa, Boc-Glu-Ala-Arg-AMC fluorogenic substrate; inhibition, % at 5 µM; 0.14% of 220,000 active; AID 798, 2007;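 active = inhibition of at least 40%; inactive = inhibition below 40%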;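 note: fluorescence of freed AMC excited at 355 nm; 0% = enzyme without compound and 100% = no enzyme blank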
Target sequence (P03951 19-387 limits assumed): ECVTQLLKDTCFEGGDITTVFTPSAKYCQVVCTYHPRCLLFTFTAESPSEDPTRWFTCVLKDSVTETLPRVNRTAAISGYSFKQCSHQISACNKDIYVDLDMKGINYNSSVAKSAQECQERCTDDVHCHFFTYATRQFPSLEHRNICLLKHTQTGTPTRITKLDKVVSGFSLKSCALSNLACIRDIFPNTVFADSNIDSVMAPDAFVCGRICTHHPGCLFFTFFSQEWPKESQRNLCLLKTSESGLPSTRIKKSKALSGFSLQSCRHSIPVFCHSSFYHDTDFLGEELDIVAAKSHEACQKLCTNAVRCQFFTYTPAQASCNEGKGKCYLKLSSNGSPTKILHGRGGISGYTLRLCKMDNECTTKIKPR
Target sequence (P03951 388-625 limits assumed): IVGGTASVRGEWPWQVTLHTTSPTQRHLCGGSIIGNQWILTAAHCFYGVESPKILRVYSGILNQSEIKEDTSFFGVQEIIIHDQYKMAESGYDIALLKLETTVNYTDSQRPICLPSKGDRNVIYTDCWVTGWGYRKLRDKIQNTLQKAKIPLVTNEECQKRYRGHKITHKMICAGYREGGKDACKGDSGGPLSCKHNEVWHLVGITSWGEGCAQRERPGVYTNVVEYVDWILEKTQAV
FXIIa inh 1536 = human FXIIa protease inhibitors, primary screen, biochemical, 1536-well. Coagulation factor XII (Homo sapiens), P00748. purified FXIIa, Boc-QGR-AMC fluorogenic substrate, 2 h. inhibition, % at 5 µM. 0.3% of 220,000 active. AID 800, 2007; in the data active = inhibition above about 40%;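 note: 0% = enzyme with no compound and 100% = blank without enzyme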
An asterisk follows results filed as active. In the library only some 2.1% were active in any assay of this set; here they are far more common.

COCCCNC(=S)N(Cc1ccccc1)Cc1cc2c(C)cc(C)cc2[nH]c1=O was read as EP2 mod 15 and PGE2 EP2 inh 24.
Screening CN(C1=C(NC(=O)c2ccccc2)C(=O)c2ccccc2C1=O)C1CCS(=O)(=O)C1 (stereo not given) returned EP2 mod -59, thrombin 1536 5, PGE2 EP2 inh 44*, KLK5 inh -8, FXIa inh 1536 9 and FXIIa inh 1536 16.
Screening Cc1cccc(C)c1NC(=O)CSc1nc2ccc(Cl)cc2[nH]1 returned EP2 mod -55 and PGE2 EP2 inh 7.
For Oc1ccccc1N=Cc1c(O)ccc2oc3c(c12)CCCC3 the results were EP2 mod 9, thrombin 1536 -2, PGE2 EP2 inh 14, KLK5 inh -7, FXIa inh 1536 -5 and FXIIa inh 1536 -2.
CCOCCCNC(=O)C1CCN(c2nc3ccccc3n2CC)CC1 was read as EP2 mod -39.
Screening Cc1cc(=O)n2[nH]cnc2n1 returned EP2 mod 28, thrombin 1536 9, PGE2 EP2 inh 2, KLK5 inh 41*, FXIa inh 1536 18 and FXIIa inh 1536 24.
For COc1ccc(Cl)cc1NC(=S)NNC(=O)C1(C)CC1(Cl)Cl (stereo not given) the results were EP2 mod -26, thrombin 1536 2, PGE2 EP2 inh 4, KLK5 inh 13, FXIa inh 1536 6 and FXIIa inh 1536 49*.
`O=S(=O)(Nc1ccc(O)c(CN2CCCCC2)c1)c1ccccc1` gave EP2 mod -8, thrombin 1536 6, PGE2 EP2 inh 8, KLK5 inh -19, FXIa inh 1536 4 and FXIIa inh 1536 13.
Cc1onc(-c2c(F)cccc2Cl)c1C(=O)N[C@@H]1C(=O)N2[C@H]1SC(C)(C)[C@H]2C(=O)O was read as EP2 mod 20 and PGE2 EP2 inh 55*.
`COc1ccc2[nH]c(=O)c(CN(Cc3cccs3)C(c3nnnn3C(C)(C)C)C(C)C)cc2c1` (stereo not given) gave EP2 mod 69* and PGE2 EP2 inh 14.
Screening COc1ccc(Cn2cnc3c(N)c(C)c(C)cc32)cc1 returned EP2 mod 2, thrombin 1536 -12, PGE2 EP2 inh 6, KLK5 inh -1, FXIa inh 1536 -1 and FXIIa inh 1536 7.
`O=C(NCc1ccc(F)cc1)c1ccc(S(=O)(=O)Nc2cccc(C(F)(F)F)c2)cc1` gave EP2 mod -13, thrombin 1536 25, PGE2 EP2 inh 4, KLK5 inh 49*, FXIa inh 1536 5 and FXIIa inh 1536 10.
For COc1ccc(-n2nnnc2SCC(=O)Nc2ccc(C)cc2C)cc1 the results were EP2 mod -57 and PGE2 EP2 inh 12.
`COc1ccc([C@H]2CN(Cc3ccccc3)C[C@@H]2NC(=O)C2CCCC2)cc1OC` gave EP2 mod -7 and PGE2 EP2 inh 6.
`CCc1cc2ccc(OC)cc2nc1SCC(=O)NCCc1ccc(OC)c(OC)c1` gave EP2 mod 74* and PGE2 EP2 inh 15.
Cc1ccccc1C1(O)CCN(C(=O)C(c2cccs2)c2cccs2)CC1 was read as EP2 mod -38 and PGE2 EP2 inh 10.
Screening CN(c1ccccc1)c1nc(-n2ccnc2)nc(-n2ccnc2)n1 returned EP2 mod 26, thrombin 1536 -4, KLK5 inh -6, FXIa inh 1536 -6 and FXIIa inh 1536 17.
COc1cccc(C(=O)NNC2=CC(=O)CC(C)(C)C2)c1 was read as EP2 mod -14, thrombin 1536 -2, PGE2 EP2 inh 8, KLK5 inh -8, FXIa inh 1536 3 and FXIIa inh 1536 13.
For Clc1ccc(-c2nc3ccccc3n2OCc2ccccc2)cc1 the results were EP2 mod 63*, thrombin 1536 -2, PGE2 EP2 inh 2, KLK5 inh 3, FXIa inh 1536 1 and FXIIa inh 1536 -3.
Screening Cc1nc(P(=O)(c2ccccc2)c2ccccc2)c(N2CCOCC2)o1 returned EP2 mod 15, thrombin 1536 -5, PGE2 EP2 inh 11, KLK5 inh -22, FXIa inh 1536 -2 and FXIIa inh 1536 11.
`O=P(CCO)(c1ccccc1)c1ccccc1` gave EP2 mod 31, thrombin 1536 -8, PGE2 EP2 inh 9, KLK5 inh -4 and FXIa inh 1536 -4.
Screening Cc1ccc(S(=O)(=O)C2(C(=O)N[C@@H](C)Cn3nnc4ccccc43)CC2)cc1C returned EP2 mod 10 and PGE2 EP2 inh 5.
Screening CCOC(=O)c1ccccc1NC(=O)N1CCn2c(C)ccc2C1CC (stereo not given) returned EP2 mod 64*, thrombin 1536 3, PGE2 EP2 inh 0, KLK5 inh -26, FXIa inh 1536 -8 and FXIIa inh 1536 -3.
O=C1CC(=O)N(CCNc2ncc(C(F)(F)F)cc2Cl)C(=O)N1 was read as EP2 mod 5, thrombin 1536 2, PGE2 EP2 inh 8, KLK5 inh -13, FXIa inh 1536 2 and FXIIa inh 1536 12.
Screening OCc1nc2ccccc2n1/N=C/c1cccs1 returned EP2 mod -21, thrombin 1536 15, PGE2 EP2 inh 14, KLK5 inh 43*, FXIa inh 1536 16 and FXIIa inh 1536 17.
Screening Cc1ccc(C)c2nc3sc(C(=O)N4CCC(C)CC4)c(N)c3cc12 returned EP2 mod -89 and PGE2 EP2 inh 14.
C[N+]1(CC(O)COCCC23CC4CC(CC(C4)C2)C3)CCOCC1 (stereo not given) was read as EP2 mod -3 and PGE2 EP2 inh 8.
`S=c1[nH]nc(-c2ccco2)n1/N=C/c1cccc(Cl)c1Cl` gave EP2 mod 61*, thrombin 1536 -8, PGE2 EP2 inh 1, KLK5 inh -32, FXIa inh 1536 18 and FXIIa inh 1536 -2.
For Cc1ccc(S(=O)(=O)OC2CCN(C)CC2)cc1 the results were EP2 mod -1 and PGE2 EP2 inh 56*.
CCN(Cc1ccccc1)c1ccc(/C=N/NC(=O)c2cccc(S(=O)(=O)N3CCOCC3)c2)cc1 was read as EP2 mod -15, thrombin 1536 20, PGE2 EP2 inh 9, KLK5 inh 56*, FXIa inh 1536 12 and FXIIa inh 1536 20.
For Cc1cc(-c2cn[nH]c2C2CCCN(C(=O)Cc3ccccc3F)C2)on1 (stereo not given) the results were EP2 mod -30.

Source: PubChem BioAssay (several laboratories)
